Experiments:
Adenosine receptor A2b [1] = molecular target: T1, Adenosine receptor A2b (Mus musculus, UniProt Q60614); experiment: Displacement of [3H]PSB-603 from recombinant mouse adenosine A2B receptor expressed in CHO cell membranes after 75 mins by liquid scintillation counting method
T1 sequence (Q60614 whole entry): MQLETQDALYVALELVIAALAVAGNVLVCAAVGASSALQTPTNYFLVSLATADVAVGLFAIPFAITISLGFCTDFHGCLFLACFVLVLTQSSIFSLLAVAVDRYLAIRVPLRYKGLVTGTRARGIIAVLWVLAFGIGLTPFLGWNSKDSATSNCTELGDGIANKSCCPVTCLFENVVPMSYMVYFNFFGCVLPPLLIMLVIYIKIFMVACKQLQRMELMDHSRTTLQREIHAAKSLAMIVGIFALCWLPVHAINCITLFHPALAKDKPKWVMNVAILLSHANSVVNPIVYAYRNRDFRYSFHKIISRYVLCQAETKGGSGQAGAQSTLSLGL
Procedure, shortened: (§1)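 [³H]PSB-603 (0.3 nM) used with CHO membranes expressing human, mouse or rat A2BAR, 75 min at rt. Membranes pre-incubated 10-15 min with ADA 0.12 IU/mL. Nonspecific binding defined with 10 µM DPCPX. DMSO 2.5 % final. Filtration on GF/B with ice-cold 50 mM Tris-HCl pH 7.4 containing 0.1 % BSA, then scintillation counting. Curves used 6-7 concentrations over 3 log units. At least three experiments.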

Adenosine receptor A1 [2] = molecular target: T2, Adenosine receptor A1 (Rattus norvegicus, UniProt P25099); experiment: Displacement of [3H]CCPA from adenosine A1 receptor in rat brain cortical membranes after 90 mins by liquid scintillation counting method; format: cell membranes
T2 sequence (P25099 whole entry): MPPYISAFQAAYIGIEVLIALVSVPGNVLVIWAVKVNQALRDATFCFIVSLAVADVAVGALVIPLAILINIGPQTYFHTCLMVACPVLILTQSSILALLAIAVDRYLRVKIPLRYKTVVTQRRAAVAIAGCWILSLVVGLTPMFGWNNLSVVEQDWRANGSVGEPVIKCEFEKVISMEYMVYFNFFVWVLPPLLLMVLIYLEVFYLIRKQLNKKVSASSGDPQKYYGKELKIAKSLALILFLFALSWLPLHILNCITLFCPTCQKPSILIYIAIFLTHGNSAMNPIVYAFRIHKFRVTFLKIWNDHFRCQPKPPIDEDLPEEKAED
Procedure, shortened: (§2)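 [³H]CCPA (1 nM) used with rat brain cortical or human A1-CHO membranes, 90 min at rt. Membranes pre-incubated 10-15 min with ADA 0.12 IU/mL. Nonspecific binding defined with 10 µM CADO. Compounds dissolved in DMSO, 2.5 % final. Filtration on GF/B filters with ice-cold Tris-HCl washes, then scintillation counting. Curves used 6-7 concentrations spanning 3 log units. At least three experiments, in duplicate (human) or triplicate (rat).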

Adenosine receptor A2b [3] = molecular target: T3, Adenosine receptor A2b (Homo sapiens, UniProt P29275); experiment: Antagonist activity at recombinant human adenosine A2B receptor expressed in CHO cell membranes assessed as inhibition of NECA-induced cAMP accumulation preincubated for 1 hr followed by NECA induction measured after 5 mins in presence of [3H]cAMP and bovine cAMP-binding protein by liquid scintillation counting method; format: functional
T3 sequence (P29275 whole entry): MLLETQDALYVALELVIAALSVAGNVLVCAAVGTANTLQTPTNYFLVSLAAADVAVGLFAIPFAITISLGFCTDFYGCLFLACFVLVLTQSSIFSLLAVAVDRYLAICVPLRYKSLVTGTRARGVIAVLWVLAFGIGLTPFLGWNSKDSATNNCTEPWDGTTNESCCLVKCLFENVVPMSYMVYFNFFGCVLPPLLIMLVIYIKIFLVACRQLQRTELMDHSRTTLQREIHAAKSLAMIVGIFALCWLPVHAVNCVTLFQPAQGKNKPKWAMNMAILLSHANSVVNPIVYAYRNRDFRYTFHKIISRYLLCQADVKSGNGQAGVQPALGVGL
Procedure, shortened: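 CHO cells stably expressing human A2BAR, pre-incubated with antagonist dilutions for 1 h at 37°C, then stimulated with NECA (10 µM final) for 5 min at 37°C. Reaction stopped with hot (90 °C) lysis solution (4 mM EDTA, 0.01 % Triton X100). cAMP quantified by radioactive competition with [³H]cAMP and bovine adrenal cAMP-binding protein. Response expressed as % of NECA response without antagonist. Means ± SEM, three independent experiments in duplicate.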

[4] = Selectivity ratio of Ki for adenosine A2A receptor in rat brain striatal membranes to Ki for recombinant human adenosine A2B receptor expressed in CHO cell membranes; format: cell-based
Adenosine receptor A2a [5] = molecular target: Adenosine receptor A2a (Rattus norvegicus, UniProt P30543); experiment: Displacement of [3H]MSX-2 from adenosine A2A receptor in rat brain striatal membranes after 30 mins by liquid scintillation counting method; format: cell membranes, Striatum, Membrane
Procedure, shortened: (§3)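 [³H]MSX-2 (1 nM) used with rat striatal or human A2A-HEK membranes, 30 min at rt. Membranes pre-incubated 10-15 min with ADA 0.12 IU/mL. DMSO 2.5 % final. GF/B filtration, then scintillation counting. Curves used 6-7 concentrations over 3 log units. At least three experiments, in duplicate (human) or triplicate (rat).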

Adenosine receptor A2b [6] = molecular target: T3, Adenosine receptor A2b; experiment: Displacement of [3H]PSB-603 from recombinant human adenosine A2B receptor expressed in CHO cell membranes after 75 mins by liquid scintillation counting method; procedure, shortened: as §1
Adenosine receptor A3 = molecular target: T4, Adenosine receptor A3 (Homo sapiens, UniProt P0DMS8); experiment: Displacement of [3H]PSB-11 from recombinant human adenosine A3 receptor expressed in CHO cell membranes after 45 mins by liquid scintillation counting method
T4 sequence (P0DMS8 whole entry): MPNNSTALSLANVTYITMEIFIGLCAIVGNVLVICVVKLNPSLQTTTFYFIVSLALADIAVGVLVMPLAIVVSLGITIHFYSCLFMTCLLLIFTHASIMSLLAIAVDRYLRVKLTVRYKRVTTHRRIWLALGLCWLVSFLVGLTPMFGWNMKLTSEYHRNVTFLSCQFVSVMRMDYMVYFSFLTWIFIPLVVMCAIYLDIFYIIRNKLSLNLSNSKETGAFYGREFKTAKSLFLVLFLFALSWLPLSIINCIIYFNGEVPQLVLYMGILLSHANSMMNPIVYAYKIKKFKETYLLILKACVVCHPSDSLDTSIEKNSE
Procedure, shortened: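 Human A3-CHO membranes incubated with [³H]PSB-11 (1 nM) for 45 min at rt, after 10-15 min pre-incubation with ADA 0.12 IU/mL. Nonspecific binding defined with 100 µM R-PIA. DMSO 2.5 % final. GF/B filtration, then scintillation counting. Curves used 6-7 concentrations over 3 log units. At least three experiments in duplicate.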

Adenosine receptor A1 [7] = molecular target: T2, Adenosine receptor A1; experiment: Displacement of [3H]-ADAC from adenosine A1 receptor in rat cerebral cortex membranes after 120 mins by filter binding method; format: cell membranes, Membrane
Adenosine receptor A1 [8] = molecular target: T5, Adenosine receptor A1 (Homo sapiens, UniProt P30542); experiment: Displacement of [3H]DPCPX from recombinant human adenosine A1 receptor expressed in CHO cell membranes after 60 mins by scintillation counting method
T5 sequence (P30542 whole entry): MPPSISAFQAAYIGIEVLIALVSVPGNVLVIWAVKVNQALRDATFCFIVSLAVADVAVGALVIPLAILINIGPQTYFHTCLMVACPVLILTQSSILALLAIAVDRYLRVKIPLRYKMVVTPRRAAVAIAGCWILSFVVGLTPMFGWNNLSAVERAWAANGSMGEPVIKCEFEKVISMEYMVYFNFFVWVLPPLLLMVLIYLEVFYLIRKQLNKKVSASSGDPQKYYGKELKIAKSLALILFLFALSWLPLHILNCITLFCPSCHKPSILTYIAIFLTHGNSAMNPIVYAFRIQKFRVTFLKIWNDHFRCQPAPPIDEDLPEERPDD

[9] = molecular target: T6, Adenosine receptor A1 (Homo sapiens) (UniProt P30542); experiment: Antagonist activity at recombinant human adenosine A1 receptor expressed in CHO cell membranes assessed as inhibition of NECA-induced cAMP accumulation; format: functional, cell-based
T6 sequence (whole entry): T5 sequence (P30542 whole entry)

Adenosine receptor A1 [10] = molecular target: T5, Adenosine receptor A1; experiment: Displacement of [3H]CCPA from recombinant human adenosine A1 receptor expressed in CHO cell membranes after 90 mins by liquid scintillation counting method; procedure, shortened: as §2
Adenosine receptor A2a [11] = molecular target: Adenosine receptor A2a (Homo sapiens, UniProt P29274); experiment: Displacement of [3H]MSX-2 from recombinant human adenosine A2A receptor expressed in HEK cell membranes after 30 mins by liquid scintillation counting method
Procedure, shortened: as §3, with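 “IU/mL. Nonspecific binding defined with 10 µM CGS15943.” for “IU/mL.”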

Homo sapiens [12] = organism: Homo sapiens; experiment: Selectivity ratio of Ki for recombinant human adenosine A2A receptor expressed in HEK cell membranes to Ki for recombinant human adenosine A2B receptor expressed in CHO cell membranes; format: cell-based
Homo sapiens [13] = organism: Homo sapiens; experiment: Selectivity ratio of Ki for recombinant human adenosine A3 receptor expressed in CHO cell membranes to Ki for recombinant human adenosine A2B receptor expressed in CHO cell membranes; format: cell-based

Chain of Adenosine receptor A2a (Rattus norvegicus, UniProt P30543) (P30543 whole entry): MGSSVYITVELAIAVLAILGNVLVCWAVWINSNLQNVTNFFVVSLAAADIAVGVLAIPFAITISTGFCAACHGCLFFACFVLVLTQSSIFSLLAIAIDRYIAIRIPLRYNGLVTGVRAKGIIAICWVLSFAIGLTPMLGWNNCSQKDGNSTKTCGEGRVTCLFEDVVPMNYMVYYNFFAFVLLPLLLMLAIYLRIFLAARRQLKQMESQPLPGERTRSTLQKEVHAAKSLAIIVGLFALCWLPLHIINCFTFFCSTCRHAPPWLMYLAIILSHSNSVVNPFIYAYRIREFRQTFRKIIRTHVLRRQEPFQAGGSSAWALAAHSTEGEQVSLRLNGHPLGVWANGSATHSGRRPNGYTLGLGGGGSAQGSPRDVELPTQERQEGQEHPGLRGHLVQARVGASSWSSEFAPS
Chain of Adenosine receptor A2a (Homo sapiens, UniProt P29274) (P29274 whole entry): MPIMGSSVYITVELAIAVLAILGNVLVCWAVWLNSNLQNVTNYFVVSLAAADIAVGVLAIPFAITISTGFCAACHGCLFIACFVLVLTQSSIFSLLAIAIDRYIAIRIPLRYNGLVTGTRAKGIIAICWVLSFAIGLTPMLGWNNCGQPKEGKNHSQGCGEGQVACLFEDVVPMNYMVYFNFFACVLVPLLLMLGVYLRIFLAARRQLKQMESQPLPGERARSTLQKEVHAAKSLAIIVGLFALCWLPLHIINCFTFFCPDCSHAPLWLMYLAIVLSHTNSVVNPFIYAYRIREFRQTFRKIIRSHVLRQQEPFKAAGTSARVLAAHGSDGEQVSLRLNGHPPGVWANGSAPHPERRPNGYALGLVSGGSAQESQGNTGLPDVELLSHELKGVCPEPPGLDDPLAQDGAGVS

Row | Structure (SMILES) | Ki (Adenosine receptor A1 [2]) [nM] | IC50 (Adenosine receptor A2b [3]) [nM] | Ki (Adenosine receptor A2a [5]) [nM] | Ki (Adenosine receptor A2b [6]) [nM] | Ki (Adenosine receptor A3) [nM] | Ratio Ki [4] | also measured
1 | Cn1c(=O)c2c(ncn2C)n(C)c1=O [CAFFEINE] |  |  |  |  |  |  | Ki (Adenosine receptor A2b [1]): 23000 nM
2 | O=C(Cc1ccc(NC(=O)Cc2ccc(Nc3ncnc4c3ncn4[C@@H]3O[C@H](CO)[C@@H](O)[C@H]3O)cc2)cc1)NCCNC(=S)Nc1ccc(-c2c3ccc(=O)cc-3oc3cc(O)ccc23)c(C(=O)O)c1 |  |  |  |  |  |  | Ki (Adenosine receptor A1 [7]): 7.1 nM
3 | CCCn1c(=O)c2[nH]c(-c3ccc(OCC(=O)NCCNC(=O)CCCCCNC(=O)COc4ccc(/C=C/C5=[N+]6C(=Cc7ccc(-c8cccs8)n7[B-]6(F)F)C=C5)cc4)cc3)nc2n(CCC)c1=O |  |  |  |  |  |  | Kd (Adenosine receptor A1 [8]): 151 nM; Kb [9]: 209 nM

Continued, in another order:

Row | Ki (Adenosine receptor A1 [2]) [nM] | IC50 (Adenosine receptor A2b [3]) [nM] | Ki (Adenosine receptor A2a [5]) [nM] | Ki (Adenosine receptor A2b [6]) [nM] | Ki (Adenosine receptor A3) [nM] | Structure (SMILES) | Ratio Ki [4] | also measured
4 | 7.85 | 141 | > 10000 | 7.45 | > 10000 | CCCn1c(=O)[nH]c2nc(-c3ccc(OCC(=O)NCCc4ccccc4)cc3)[nH]c2c1=O | > 150 | 
5 | 77.9 |  | 477 | 5.9 | 4550 | CCCn1c(=O)[nH]c2nc(-c3ccc(OCC(=O)NCCCCCC4=C5C(C)=CC(C)=[N+]5[B-](F)(F)n5c(C)cc(C)c54)cc3)[nH]c2c1=O | 81 | Ki (Adenosine receptor A1 [10]): 714 nM; Ki (Adenosine receptor A2a [11]): 58.7 nM; Ratio Ki (Homo sapiens [12]): 9.9
6 | 27.2 | 135 | > 10000 | 7 | 266 | CCCn1c(=O)[nH]c2nc(-c3ccc(OCC(=O)NCc4ccccc4)cc3)[nH]c2c1=O | > 150 | Ratio Ki (Homo sapiens [13]): 38
7 | 35.3 | 174 | > 10000 | 27.9 | 2990 | CCCn1c(=O)[nH]c2nc(-c3ccc(OCC(=O)NCCCc4ccccc4)cc3)[nH]c2c1=O | > 150 | 
8 | 227 |  | > 10000 | 7.82 | ≥ 10000 | CCCn1c(=O)[nH]c2nc(-c3ccc(OCC(=O)NCCCCCCCCCCC4=C5C(C)=CC(C)=[N+]5[B-](F)(F)n5c(C)cc(C)c54)cc3)[nH]c2c1=O | > 150 | Ki (Adenosine receptor A1 [10]): > 10000 nM; Ki (Adenosine receptor A2a [11]): 1600 nM; Ratio Ki (Homo sapiens [12]): > 150

Source: ChEMBL document CHEMBL4184319, “Fluorescent-Labeled Selective Adenosine A2B Receptor Antagonist Enables Competition Binding Assay by Flow Cytometry” (J Med Chem, 2018)
